Reference: ChEMBL document CHEMBL2016498, “Synthesis and antiviral activity of a series of 1'-substituted 4-aza-7,9-dideazaadenosine C-nucleosides” (Bioorg Med Chem Lett, 2012)

Tests used:
West Nile virus = assay: Antiviral activity against West nile virus NY99 infected in african green monkey Vero cells assessed as inhibition of virus induced cytopathic effect after 24 hrs by MTS assay; format: functional, organism-based; settings: NY-99, Vero
Vero [1] = assay: Cytotoxicity against african green monkey Vero E6 cells by MTS assay; format: cell-based; settings: chlorocebus sabaeus
Procedure, shortened: (§1)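 CC50 measured in the uninfected host cells used in each CPE assay. Compound cytotoxicity is read out by MTS dye reduction.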

SARS-CoV = assay: Antiviral activity against SARS coronavirus Toronto-2 infected in african green monkey Vero cells assessed as inhibition of virus induced cytopathic effect after 24 hrs by MTS assay; format: functional, organism-based; settings: Severe acute respiratory syndrome-related coronavirus, Toronto-2, Vero
Influenza A virus = assay: Antiviral activity against Influenza A virus H3N2 infected in MDCK cells assessed as inhibition of virus induced cytopathic effect after 24 hrs by MTS assay; format: functional, organism-based
[2] = Antiviral activity against Coxsackievirus A7 infected in human MRC5 cells assessed as inhibition of virus induced cytopathic effect after 24 hrs by MTS assay; format: functional, cell-based; settings: Enterovirus A, MRC5, 24 h
Procedure, shortened: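 Cytoprotection (CPE) assay in MRC-5 cells infected with Coxsackie A strain A7 or A21. MTS dye reduction read out both protection from virus-induced CPE and compound cytotoxicity, giving EC50 and CC50.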

MDCK = assay: Cytotoxicity against dog MDCK cells by MTS assay; format: cell-based, Canis lupus familiaris; procedure, shortened: as §1
Coxsackievirus A21 = assay: Antiviral activity against Coxsackievirus A21 infected in human MRC5 cells assessed as inhibition of virus induced cytopathic effect after 24 hrs by MTS assay; format: functional, organism-based; settings: Enterovirus C, MRC5, 24 h
Procedure, shortened: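 EC50 taken from a cytoprotection (CPE) assay. Protection of virus-infected host cells is read out by MTS dye reduction. The Coxsackie A assay uses MRC-5 cells with strain A7 or A21.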

dengue virus type 2 = assay: Antiviral activity against Dengue virus type 2 New Guinea C infected in african green monkey Vero E6 cells assessed as inhibition of virus induced cytopathic effect after 24 hrs by MTS assay; format: functional, organism-based
MRC5 = assay: Cytotoxicity against human MRC5 cells by MTS assay; format: cell-based; procedure, shortened: as §1
Human respirovirus 3 = assay: Antiviral activity against Parainfluenza 3 C 243 infected in african green monkey Vero cells assessed as inhibition of virus induced cytopathic effect after 24 hrs by MTS assay; format: functional, organism-based; settings: Human respirovirus 3, C 243, Vero
[3] = (§2) Cytotoxicity against human HuH7 cells by MTS assay; format: cell-based, Huh-7; settings: HuH7 cells
Vero [4] = assay: Cytotoxicity against african green monkey Vero cells by MTS assay; format: cell-based; settings: chlorocebus sabaeus; procedure, shortened: as §1
Hepatitis C virus [5] = assay: Antiviral activity against Hepatitis C virus genotype 1b infected in human HuH7 cells assessed as inhibition of virus induced cytopathic effect after 24 hrs by MTS assay; format: functional, organism-based, Hepacivirus hominis; settings: Huh-7, 24 h
Hepatitis C virus [6] = assay: Inhibition of Hepatitis C virus genotype 1b NS5B RNA-dependent RNA polymerase using [33P]ATP after 90 mins by phosphoimaging; parameters: species or system Hepatitis C virus subtype 1b; settings: 1.5 h
Procedure, shortened: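 Uses recombinant GT1b NS5B in 50 mM Tris–HCl pH 7.5 with 10 mM KCl, 1 mM DTT, 5 mM MgCl2, 0.2 unit/μL RNAsin and 0.01% BSA (final concentrations). 75 nM enzyme is pre-incubated with 4 ng/μL (50 nM) heteropolymer sshRNA template for 5 min at rt. Inhibitor is then added and incubated 5 min at RT.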

[7] = Selectivity ratio of CC50 for human HuH7 cells to EC50 for Hepatitis C virus genotype 1b; format: ADME, cell-based, Huh-7; settings: read-out: Ratio CC50/EC50
Procedure, shortened: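 Anti-HCV EC50 was measured in a subgenomic HCV replicon cell assay, and CC50 was measured in the host cells of the same assay. The selectivity index was calculated as CC50/EC50.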

Huh-7 = assay: as §2; format: cell-based; settings: huh-7
HeLa = assay: Cytotoxicity against human HeLa cells by MTS assay; format: cell-based; procedure, shortened: as §1
Yellow fever virus = assay: Antiviral activity against Yellow fever virus 17D infected in human HeLa cells assessed as inhibition of virus induced cytopathic effect after 24 hrs by MTS assay; format: functional, cell-based

| SMILES | EC50 (West Nile virus) [µM] | CC50 (Vero [1]) [µM] | EC50 (SARS-CoV) [µM] | EC50 (Influenza A virus) [µM] | EC50 [2] [µM] | CC50 (MDCK) [µM] | EC50 (Coxsackievirus A21) [µM] | EC50 (dengue virus type 2) [µM] | CC50 (MRC5) [µM] | EC50 (Human respirovirus 3) [µM] | CC50 [3] [µM] | CC50 (Vero [4]) [µM] | EC50 (Hepatitis C virus [5]) [µM] | IC50 (Hepatitis C virus [6]) [µM] | selectivity ratio [7] | CC50 (Huh-7) [µM] | further results |
| --- | --- | --- | --- | --- | --- | --- | --- | --- | --- | --- | --- | --- | --- | --- | --- | --- | --- |
| C[C@@]1(c2ccc3c(N)ncnn23)O[C@H](CO)[C@@H](O)[C@H]1O | > 30 | > 30 | > 30 | > 30 | > 30 | > 30 | > 30 | > 30 | > 30 | 5.23 | > 45 | > 30 | – | – | – | – | – |
| C=C[C@@]1(c2ccc3c(N)ncnn23)O[C@H](CO)[C@@H](O)[C@H]1O | > 30 | > 30 | 14 | > 30 | > 30 | > 30 | > 30 | > 30 | > 30 | > 30 | > 89 | > 30 | > 89 | – | – | – | – |
| C#C[C@@]1(c2ccc3c(N)ncnn23)O[C@H](CO)[C@@H](O)[C@H]1O | > 30 | > 30 | > 30 | > 30 | > 30 | > 30 | > 30 | > 30 | > 30 | > 30 | > 89 | > 30 | > 89 | – | – | – | – |
| C[C@@]1(c2ccc3c(N)ncnn23)O[C@H](COP(=O)(O)OP(=O)(O)OP(=O)(O)O)[C@@H](O)[C@H]1O | – | – | – | – | – | – | – | – | – | – | – | – | – | 20 | – | – | – |
| C=C[C@@]1(c2ccc3c(N)ncnn23)O[C@H](COP(=O)(O)OP(=O)(O)OP(=O)(O)O)[C@@H](O)[C@H]1O | – | – | – | – | – | – | – | – | – | – | – | – | – | 178 | – | – | – |
| C#C[C@@]1(c2ccc3c(N)ncnn23)O[C@H](COP(=O)(O)OP(=O)(O)OP(=O)(O)O)[C@@H](O)[C@H]1O | – | – | – | – | – | – | – | – | – | – | – | – | – | 232 | – | – | – |
| CC(C)(C)C(=O)SCCOP(=O)(OCCSC(=O)C(C)(C)C)OC[C@H]1O[C@@](C#N)(c2ccc3c(N)ncnn23)[C@H](O)[C@@H]1O | – | – | – | – | – | – | – | – | – | – | – | – | 0.085 | – | 40 | 3.2 | – |
| CC(C)(C)C(=O)SCCOP(=O)(OCCSC(=O)C(C)(C)C)OC[C@H]1O[C@@](C)(c2ccc3c(N)ncnn23)[C@H](O)[C@@H]1O | – | – | – | – | – | – | – | – | – | – | – | – | 0.078 | – | < 10 | 0.73 | – |
| C=C[C@@]1(c2ccc3c(N)ncnn23)O[C@H](COP(=O)(OCCSC(=O)C(C)(C)C)OCCSC(=O)C(C)(C)C)[C@@H](O)[C@H]1O | – | – | – | – | – | – | – | – | – | – | – | – | 3.43 | – | < 10 | 12 | – |
| C#C[C@@]1(c2ccc3c(N)ncnn23)O[C@H](COP(=O)(OCCSC(=O)C(C)(C)C)OCCSC(=O)C(C)(C)C)[C@@H](O)[C@H]1O | – | – | – | – | – | – | – | – | – | – | – | – | 6.01 | – | < 10 | 26 | – |
| N#C[C@@]1(c2ccc3c(N)ncnn23)O[C@H](CO)[C@@H](O)[C@H]1O [GS-441524] | > 30 | > 30 | 2.24 | 27.9 | > 30 | > 30 | > 30 | 9.46 | > 30 | 1.71 | > 89 | > 30 | – | – | – | – | CC50 (HeLa): > 30 µM; EC50 (Yellow fever virus): 11 µM |
| N#C[C@@]1(c2ccc3c(N)ncnn23)O[C@H](COP(=O)(O)OP(=O)(O)OP(=O)(O)O)[C@@H](O)[C@H]1O [RDV-TP] | – | – | – | – | – | – | – | – | – | – | – | – | – | 5.6 | – | – | – |
